Results published in ChEMBL document CHEMBL1124808, “The synthesis and antiallergy activity of 1-(aryloxy)-4-(4-arylpiperazinyl)-2-butanol derivatives” (1990).

Tests used:
Format in all cases: functional
[1] = system: Rattus norvegicus; assay: Percent change in volume of foot edema of test compound to that of positive control was determined at a dose of 31.6 mg/kg in rat; -82/69
[2] = system: Rattus norvegicus; assay: Percent change in volume of foot edema of test compound to that of positive control was determined at a dose of 3.16 mg/kg in rat; -9/-69
[3] = system: Rattus norvegicus; assay: Percent change in volume of foot edema of test compound to that of positive control was determined at a dose of 10 mg/kg in rat; -56/-69
[4] = system: Rattus norvegicus; assay: Percent change in volume of foot edema of test compound to that of positive control was determined at a dose of 31.6 mg/kg in rat; -23/-81
[5] = system: Rattus norvegicus; assay: Percent change in volume of foot edema of test compound to that of positive control was determined at a dose of 31.6 mg/kg in rat; -30/-81
[6] = system: Rattus norvegicus; assay: Percent change in volume of foot edema of test compound to that of positive control was determined at a dose of 10 mg/kg in rat; -15/-73
[7] = system: Rattus norvegicus; assay: Percent change in volume of foot edema of test compound to that of positive control was determined at a dose of 31.6 mg/kg in rat; -64/-73
[8] = species: Cavia porcellus; assay: Dose that protects 50% of guinea pig from collapse was determined in guinea pig anaphylaxis assay; details: read-out: PD50
Outline: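 Guinea pigs dosed by gavage (10 mL/kg) with compound in 0.5% Tween 80/water; reference theophylline 100 mg/kg po. At 1–24 h, exposed in chamber to aerosolized 1% (w/v) egg albumin at 10 L air/min for up to 5 min; protected if no collapse within 5 min. PD50 by Litchfield and Wilcoxon.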

[9] = system: Rattus norvegicus; assay: Percent change in volume of foot edema of test compound to that of positive control was determined at a dose of 10 mg/kg in rat; -41/-59
[10] = system: Rattus norvegicus; assay: Percent change in volume of foot edema of test compound to that of positive control was determined at a dose of 31.6 mg/kg in rat; -77/-67
[11] = system: Rattus norvegicus; assay: Percent change in volume of foot edema of test compound to that of positive control was determined at a dose of 10 mg/kg in rat; -34/-77
[12] = system: Rattus norvegicus; assay: Percent change in volume of foot edema of test compound to that of positive control was determined at a dose of 31.6 mg/kg in rat; -67/-63
[13] = system: Rattus norvegicus; assay: Percent change in volume of foot edema of test compound to that of positive control was determined at a dose of 31.6 mg/kg in rat; -35/-69
[14] = system: Rattus norvegicus; assay: Percent change in volume of foot edema of test compound to that of positive control was determined at a dose of 10 mg/kg in rat; -14/-62
[15] = system: Rattus norvegicus; assay: Percent change in volume of foot edema of test compound to that of positive control was determined at a dose of 31.6 mg/kg in rat; -69/-69
[16] = system: Rattus norvegicus; assay: Percent change in volume of foot edema of test compound to that of positive control was determined at a dose of 31.6 mg/kg in rat; -42/-81
[17] = system: Rattus norvegicus; assay: Percent change in volume of foot edema of test compound to that of positive control was determined at a dose of 31.6 mg/kg in rat; -27/-65
[18] = system: Rattus norvegicus; assay: Percent change in volume of foot edema of test compound to that of positive control was determined at a dose of 10 mg/kg in rat; -73/-59
[19] = system: Rattus norvegicus; assay: Percent change in volume of foot edema of test compound to that of positive control was determined at a dose of 3.16 mg/kg in rat; -8/-67
[20] = system: Rattus norvegicus; assay: Percent change in volume of foot edema of test compound to that of positive control was determined at a dose of 31.6 mg/kg in rat; -87/-67
[21] = system: Rattus norvegicus; assay: Percent change in volume of foot edema of test compound to that of positive control was determined at a dose of 3.16 mg/kg in rat; -32/-78
[22] = system: Rattus norvegicus; assay: Percent change in volume of foot edema of test compound to that of positive control was determined at a dose of 10 mg/kg in rat; -46/-83
[23] = system: Rattus norvegicus; assay: Percent change in volume of foot edema of test compound to that of positive control was determined at a dose of 31.6 mg/kg in rat; -90/-83
[24] = system: Rattus norvegicus; assay: Percent change in volume of foot edema of test compound to that of positive control was determined at a dose of 10 mg/kg in rat; -36/-88
[25] = system: Rattus norvegicus; assay: Percent change in volume of foot edema of test compound to that of positive control was determined at a dose of 31.6 mg/kg in rat; -79/-81
[26] = system: Rattus norvegicus; assay: Percent change in volume of foot edema of test compound to that of positive control was determined at a dose of 3.16 mg/kg in rat; -20/-78
[27] = system: Rattus norvegicus; assay: Percent change in volume of foot edema of test compound to that of positive control was determined at a dose of 31.6 mg/kg in rat; -56/-65
[28] = system: Rattus norvegicus; assay: Percent change in volume of foot edema of test compound to that of positive control was determined at a dose of 10 mg/kg in rat; -49/-81
[29] = system: Rattus norvegicus; assay: Percent change in volume of foot edema of test compound to that of positive control was determined at a dose of 31.6 mg/kg in rat; -80/-83
[30] = system: Rattus norvegicus; assay: Percent change in volume of foot edema of test compound to that of positive control was determined at a dose of 10 mg/kg in rat; -36/-65

In the case of NC(=O)c1ccc(OCC(O)CCN2CCN(c3ccc(F)cc3)CC2)cc1 (stereo unspecified), the PFA [1] is reported as -82, the PFA [2] is reported as -9 and the PFA [3] is reported as -56.

OC(COc1ccccc1)CN1CCN(c2ccccc2)CC1 (stereo unspecified) was tested, and the PFA [4] was -23.

OC(CCN1CC=C(c2ccccc2)CC1)COc1ccccc1 (stereo unspecified) gave a PFA [5] of -30.

Cl.Cl.N#Cc1ccc(OCC(O)CCN2CCN(c3ccccc3)CC2)cc1 (stereo unspecified) was tested, and the PFA [6] was -15 and the PFA [7] was -64.

In the case of Cn1c(=O)c2nc[nH]c2n(C)c1=O.O [THEOPHYLLINE], the ED50 [8] is reported as 75 mg/kg.

With Cc1ccc(N2CCN(CCC(O)COc3ccc(F)cc3)CC2)cc1.Cl.Cl (stereo unspecified) the PFA [9] was -41 and the PFA [10] was -77.

Molecule COc1ccc(N2CCN(CCC(O)COc3ccccc3)CC2)cc1 (stereo unspecified) has a PFA [11] of -34 and a PFA [12] of -67.

In the case of OC(CCN1CCN(c2ccccc2)CC1)COc1cccc2ccccc12 (stereo unspecified), the PFA [13] is reported as -35.

Work on COc1ccccc1OCC(O)CCN1CCN(c2ccccc2)CC1 (stereo unspecified) yielded a PFA [14] of -14 and a PFA [15] of -69.

Work on O=C(O)/C=C\C(=O)O.c1ccc(OCCCCN2CCN(c3ccccc3)CC2)cc1 yielded a PFA [16] of -42.

Work on OC(CCN1CCN(c2ccccc2Cl)CC1)COc1ccccc1 (stereo unspecified) yielded a PFA [17] of -27.

Work on Cl.OC(CCN1CCN(c2ccc(Cl)cc2)CC1)COc1ccc(F)cc1 (stereo unspecified) yielded a PFA [18] of -73, an ED50 [8] of 7.85 mg/kg and a PFA [19] of -8. The PFA [20] was -87.

In the case of Cl.NC(=O)c1ccc(OCC(O)CCN2CCN(c3ccccc3)CC2)cc1 (stereo unspecified), the PFA [21] is reported as -32, the PFA [22] is reported as -46 and the PFA [23] is reported as -90.

Cc1cc(OCC(O)CCN2CCN(c3ccccn3)CC2)ccc1Cl.Cl.Cl (stereo unspecified) showed a PFA [24] of -36 and a PFA [25] of -79.

In the case of OC(CCN1CCN(c2ccccc2)CC1)COc1ccc(Br)cc1 (stereo unspecified), the PFA [26] is reported as -20, the PFA [27] is reported as -56 and the PFA [28] is reported as -49.

With CC(=O)c1ccc(N2CCN(CCC(O)COc3ccccc3)CC2)cc1 (stereo unspecified) the PFA [29] was -80 and the PFA [30] was -36.
